In ChEMBL document CHEMBL1137362, “Synthesis and radioligand binding studies of methoxylated 1,2,3,4-tetrahydroisoquinolinium derivatives as ligands of the apamin-sensitive Ca2+-activated K+ channels” (J Med Chem, 2006):

What was measured:
[1] = target: Small conductance calcium-activated potassium channel (Rattus norvegicus) (UniProt P70604+P70606+P70605); assay: Displacement of [125I]apamin from Wistar rat cortical apamin-sensitive site at 10 uM; assay type: protein assay
Summary of the method: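 Single-concentration screen at 10 µM: rat cortical synaptosomes (0.2 mg protein/mL) with 10 pM 125I-apamin, 1 h at 0 °C, Tris-HCl pH 7.5 buffer with 5.4 mM KCl and 0.1% BSA. Percent of specific radioligand binding displaced is reported; nonspecific binding defined with 0.1 µM apamin; filtration and scintillation counting; n = 3.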

[2] = species on record: Rattus norvegicus; assay: Blockade of apamin-sensitive AHP in Wistar rat dopaminergic neurons by electrophysiology assay at 100 uM; assay type: functional, organism-based; conditions: neuron
Summary of the method: (§1)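 Intracellular bridge-balance recording of the apamin-sensitive AHP in dopaminergic neurons; drugs dissolved in water. IC50 obtained by fitting E = Emax/[1 + (IC50/x)h]; percent AHP block reported at 100 µM; means ± SEM, n = 3.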

[3] = species on record: Rattus norvegicus; assay: Blockade of apamin-sensitive AHP in Wistar rat dopaminergic neurons by electrophysiology assay; assay type: functional, organism-based; conditions: Neuron; summary of the method: as §1
[4] = target: Small conductance calcium-activated potassium channel (Rattus norvegicus, UniProt P70604+P70606+P70605); assay: Displacement of [125I]apamin from Wistar rat cortical apamin-sensitive site; assay type: protein assay

How did the Activity [1] turn out when `COc1cc2c(c(OC)c1)C(Cc1ccc3ccccc3c1)[N+](C)(C)CC2` (stereo unspecified) was run?
Its Activity is 2%.

With `COc1ccc(CC2c3c(cc(OC)c(OC)c3OC)CCN2C)cc1OC` (stereo unspecified) as the compound, how does the Activity [1] read?
The Activity was 27%.

What about the Inhibition [2] of the same compound?
The Inhibition was 51.9%.

With `COc1ccc(CC2c3c(ccc(OC)c3OC)CC[N+]2(C)C)cc1OC` (stereo unspecified) as the compound, how does the Activity [1] read?
The Activity was 24%.

`COc1ccc2c(c1OC)C(Cc1ccc3ccccc3c1)[N+](C)(C)CC2` (stereo unspecified) was tested. Which Activity [1] did it give?
The Activity was 18%.

`COc1ccc(C[C@H]2c3cc(OC)c(OC)cc3CC[N+]2(C)C)cc1OC.[I-]` [LAUDANOSINE METHIODIDE] was tested. Which IC50 [3] did it give?
Its IC50 is 15 µM.

And the Ki [4]?
Its Ki is 1.3 µM.

With `COc1cc2c(cc1OC)C(CC(C)C)[N+](C)(C)CC2` (stereo unspecified) as the compound, how does the Activity [1] read?
The Activity was 0%.

With `CN1CCc2ccccc2C1Cc1ccc2ccccc2c1` (stereo unspecified) as the compound, how does the Activity [1] read?
Its Activity is 0%.

Which Ki [4] does the source give for `COc1ccc2c(c1OC)C(=O)O[C@@H]2[C@H]1c2c(cc3c(c2OC)OCO3)CC[N+]1(C)C.[I-]` here?
The Ki was 3.6 µM.

Which Activity [1] does the source give for `COc1cc2c(c(OC)c1)C(Cc1ccc3ccccc3c1)N(C)CC2` (stereo unspecified) here?
Its Activity is 0%.

For `COc1cc2c(cc1OC)C(CC(C)C)N(C)CC2` (stereo unspecified), which Activity [1] is on record?
Its Activity is 0%.

`C[N+]1(C)CCc2ccccc2C1Cc1ccc2ccccc2c1` (stereo unspecified) was tested. Which Activity [1] did it give?
Its Activity is 1%.

How did the Activity [1] turn out when `COc1ccc(CC2c3c(ccc(OC)c3OC)CCN2C)cc1OC` (stereo unspecified) was run?
The Activity was 3%.

Which IC50 [3] does the source give for `COc1ccc(CC2c3c(cc(OC)c(OC)c3OC)CC[N+]2(C)C)cc1OC.[I-]` (stereo unspecified) here?
Its IC50 is 9 µM.

And the Activity [1]?
The Activity was 72%.

What about the Ki [4] of the same compound?
The Ki was 0.73 µM.

What does the source list for `COc1ccc(CCC2c3cc(OC)c(OC)cc3CC[N+]2(C)C)cc1OC.[I-]` (stereo unspecified)?
Activity [1]: 32%; Ki [4]: 5.4 µM

For `COc1ccc(CCC2c3cc(OC)c(OC)cc3CCN2C)cc1OC` (stereo unspecified), which Activity [1] is on record?
The Activity was 11%.

`COc1cc2c(cc1OC)C(Cc1ccc3ccccc3c1)N(C)CC2` (stereo unspecified) was tested. Which Activity [1] did it give?
Its Activity is 6%.

With `COc1cc2c(c(OC)c1OC)C(Cc1ccc3ccccc3c1)[N+](C)(C)CC2.[I-]` (stereo unspecified) as the compound, how does the Activity [1] read?
Its Activity is 53%.

And the Ki [4]?
Its Ki is 2.2 µM.

Which Activity [1] does the source give for `CCCC1c2cc(OC)c(OC)cc2CCN1C` (stereo unspecified) here?
Its Activity is 0%.

What does the source list for `COc1cc2c(cc1OC)C(Cc1ccc3ccccc3c1)[N+](C)(C)CC2.[I-]` (stereo unspecified)?
Activity [1]: 70%; Ki [4]: 0.91 µM

With `COc1cc2c(c(OC)c1)C(Cc1ccc(OC)c(OC)c1)[N+](C)(C)CC2` (stereo unspecified) as the compound, how does the Activity [1] read?
Its Activity is 20%.

Which Activity [1] does the source give for `COc1cc2c(c(OC)c1OC)C(Cc1ccc3ccccc3c1)N(C)CC2` (stereo unspecified) here?
The Activity was 0%.

Which Activity [1] does the source give for `CCCC1c2cc(OC)c(OC)cc2CC[N+]1(C)C` (stereo unspecified) here?
Its Activity is 6%.

For `COc1ccc2c(c1OC)C(Cc1ccc3ccccc3c1)N(C)CC2` (stereo unspecified), which Activity [1] is on record?
The Activity was 0%.

For `COc1cc2c(c(OC)c1)C(Cc1ccc(OC)c(OC)c1)N(C)CC2` (stereo unspecified), which Activity [1] is on record?
The Activity was 0%.
